Measurements taken from ChEMBL document CHEMBL3243955, “A novel synthesis and biological activity of several 5-halo-5'-amino analogues of deoxyribopyrimidine nucleosides” (J Med Chem, 1978).
Active and inactive are the calls of the source. No cut-off for these calls is given here.

Assays:
Human alphaherpesvirus 1 [1] = experiment: Antiviral activity against HSV1 CL101 infected in African green monkey Vero cells assessed as plaque forming unit at 200 uM after 40 hrs relative to control; assay type: functional; conditions: Human alphaherpesvirus 1, CL101, Vero
Summary of the method: (§1)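 After 1 h adsorption at 37 °C, the inoculum was removed and cells washed with PBS. Compound was added in serum-supplemented medium and cultures incubated 40 h at 37 °C. Virus was released by one freeze–thaw and titrated by plaque assay on Vero cells. Percent inhibition was pfu relative to drug-free cultures.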

CCRF S-180 [2] = experiment: Cytotoxicity against mouse S180 cells at 200 uM after 18 to 42 hrs relative to control; assay type: functional, cell-based
Summary of the method: (§2)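 Mouse sarcoma 180 suspension cultures in Fischer's medium with 10% horse serum, 37 °C, humidified 5% CO2 (generation time ~18 h). Compound was added to exponential-phase cells at ~2 × 10⁴ cells/mL. Increase in cell number was measured after 18 and 42 h. Percent inhibition was calculated relative to drug-free control.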

Vero [3] = experiment: Cytotoxicity against African green monkey Vero cells at 200 uM after 3 days by haemocytometry; assay type: cell-based; conditions: chlorocebus sabaeus, 72 h
Human alphaherpesvirus 1 [4] = experiment: Antiviral activity against HSV1 CL101 infected in African green monkey Vero cells assessed as plaque forming unit at 50 uM after 40 hrs relative to control; assay type: functional; conditions: Human alphaherpesvirus 1, CL101, Vero; summary of the method: as §1
Vero [5] = experiment: (§3) Cytotoxicity against African green monkey Vero cells at 50 uM after 3 days by haemocytometry; assay type: cell-based; conditions: chlorocebus sabaeus, vero, 72 h, 50 µM
Summary of the method: (§4)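 Uninfected Vero cells were seeded at 0.1 confluency in Dulbecco's medium with 10% fetal calf serum and incubated 1 day at 37 °C in 5% CO2. Compound was then added in growth medium. Duplicate flasks were harvested at once and then daily for 3 days by trypsin (0.125%)/EDTA (0.02%) for 15 min at 37 °C, dispersed, and stained with trypan blue. Cells were counted by haemocytometer.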

Vero [6] = experiment: Cytotoxicity against African green monkey Vero cells at 800 uM after 3 days by haemocytometry; assay type: cell-based; conditions: chlorocebus sabaeus, 72 h; summary of the method: as §4
[7] = (§5) Cytotoxicity against African green monkey Vero cells at 400 uM after 3 days by haemocytometry; assay type: cell-based; conditions: chlorocebus sabaeus, Vero cells; read-out: INH; summary of the method: as §4
CCRF S-180 [8] = experiment: Cytotoxicity against mouse S180 cells at 400 uM after 18 to 42 hrs relative to control; assay type: functional; summary of the method: as §2
Human alphaherpesvirus 1 [9] = experiment: Antiviral activity against HSV1 CL101 infected in African green monkey Vero cells assessed as plaque forming unit at 400 uM after 40 hrs relative to control; assay type: functional; conditions: Human alphaherpesvirus 1, CL101, Vero; summary of the method: as §1
Vero [10] = experiment: as §5; assay type: cell-based; conditions: chlorocebus sabaeus, vero, 72 h, 400 µM; summary of the method: as §4
Vero [11] = experiment: Cytotoxicity against African green monkey Vero cells at 1600 uM after 3 days by haemocytometry; assay type: cell-based; conditions: chlorocebus sabaeus, 72 h; summary of the method: as §4
CCRF S-180 [12] = experiment: Cytotoxicity against mouse S180 cells at 1600 uM after 18 to 42 hrs relative to control; assay type: functional, cell-based; summary of the method: as §2
CCRF S-180 [13] = experiment: Cytotoxicity against mouse S180 cells at 50 uM after 18 to 42 hrs relative to control; assay type: functional; summary of the method: as §2
[14] = as §3; assay type: cell-based; conditions: chlorocebus sabaeus, Vero cells; read-out: INH; summary of the method: as §4
CCRF S-180 [15] = experiment: Cytotoxicity against mouse S180 cells at 1 uM after 18 to 42 hrs relative to control; assay type: functional; summary of the method: as §2
Human alphaherpesvirus 1 [16] = experiment: Antiviral activity against HSV1 CL101 infected in African green monkey Vero cells assessed as plaque forming unit at 1 uM after 40 hrs relative to control; assay type: functional, organism-based; summary of the method: as §1
Vero [17] = experiment: Cytotoxicity against African green monkey Vero cells at 1 uM after 3 days by haemocytometry; assay type: cell-based; conditions: chlorocebus sabaeus, 72 h; summary of the method: as §4
[18] = Cytotoxicity against African green monkey Vero cells at 0.1 uM after 3 days by haemocytometry; assay type: cell-based; conditions: chlorocebus sabaeus, read-out: INH; summary of the method: as §4
CCRF S-180 [19] = experiment: Cytotoxicity against mouse S180 cells at 0.01 after 18 to 42 hrs relative to control; assay type: functional; summary of the method: as §2
CCRF S-180 [20] = experiment: Cytotoxicity against mouse S180 cells at 0.1 uM after 18 to 42 hrs relative to control; assay type: functional; summary of the method: as §2
Vero [21] = experiment: Cytotoxicity against African green monkey Vero cells at 0.01 uM after 3 days by haemocytometry; assay type: cell-based; conditions: chlorocebus sabaeus, 72 h; summary of the method: as §4

## [N-]=[N+]=NC[C@H]1O[C@@H](n2cc(I)c(N)nc2=O)C[C@@H]1O
Human alphaherpesvirus 1 [1]
  inhibition at 200 µM: 37.5%
CCRF S-180 [2]
  inhibition: inactive
Vero [3]
  Activity: Non-toxic

## Nc1nc(=O)n([C@H]2C[C@H](O)[C@@H](CO)O2)cc1I [IBACITABINE]
Human alphaherpesvirus 1 [4]
  inhibition at 50 µM: 99.5%
Vero [5]
  Activity: Non-toxic
Vero [6]
  Activity: Non-toxic

## [N-]=[N+]=NC[C@H]1O[C@@H](n2cc(F)c(O)nc2=O)C[C@@H]1O
[7]
  cytotoxicity at 72 h, 400 µM: 100%
CCRF S-180 [8]
  inhibition at 400 µM: 100%
Human alphaherpesvirus 1 [9]
  inhibition at 400 µM: 5%

## NC[C@H]1O[C@@H](n2cc(I)c(N)nc2=O)C[C@@H]1O
Vero [10]
  Activity: Non-toxic
CCRF S-180 [8]
  inhibition: inactive
Vero [11]
  Activity: Non-toxic
Human alphaherpesvirus 1 [9]
  inhibition at 400 µM: 92.8%
CCRF S-180 [12]
  inhibition: inactive

## O=c1[nH]c(=O)n([C@H]2C[C@H](O)[C@@H](CO)O2)cc1I [IDOXURIDINE]
Human alphaherpesvirus 1 [4]
  inhibition at 50 µM: 99.5%
CCRF S-180 [13]
  inhibition at 50 µM: 100%
[14]
  cytotoxicity at 72 h, 50 µM: 100%

## NC[C@H]1O[C@@H](n2cc(F)c(=O)[nH]c2=O)C[C@@H]1O
[7]
  cytotoxicity at 72 h, 400 µM: 100%
CCRF S-180 [8]
  inhibition at 400 µM: 100%
CCRF S-180 [15]
  inhibition at 1 µM: 100%
Human alphaherpesvirus 1 [9]
  inhibition at 400 µM: 85.6%
Human alphaherpesvirus 1 [16]
  inhibition: inactive
Vero [17]
  Activity: Non-toxic

## NC[C@H]1O[C@@H](n2cc(Cl)c(O)nc2=O)C[C@@H]1O
Vero [10]
  Activity: Non-toxic
CCRF S-180 [8]
  inhibition: inactive
Human alphaherpesvirus 1 [9]
  inhibition at 400 µM: 74.3%

## O=c1[nH]c(=O)n([C@H]2C[C@H](O)[C@@H](CO)O2)cc1F [FLOXURIDINE]
[7]
  cytotoxicity at 72 h, 400 µM: 100%
CCRF S-180 [8]
  inhibition at 400 µM: 100%
[18]
  cytotoxicity at 72 h, 0.1 µM: 100%
CCRF S-180 [19]
  inhibition (INH): 100%
CCRF S-180 [20]
  inhibition at 0.1 µM: 100%
Vero [21]
  Activity: Non-toxic
Human alphaherpesvirus 1 [9]
  inhibition at 400 µM: 84.3%

## NC[C@H]1O[C@@H](n2cc(Br)c(O)nc2=O)C[C@@H]1O
Human alphaherpesvirus 1 [1]
  inhibition at 200 µM: 86.2%
CCRF S-180 [2]
  inhibition: inactive
Vero [3]
  Activity: Non-toxic
